# Calls of active or inactive are those of the source. No cut-off for these calls is given here.
# Key:
# [1] = molecular target: ATP binding cassette transporter Abc1p (Issatchenkia orientalis) (UniProt Q09GQ4); test: Inhibition of Candida krusei ABC1 expressed in Saccharomyces cerevisiae isolate ADdelta at 22 nM; conditions: Pichia kudriavzevii
# [2] = molecular target: ATP binding cassette transporter Abc1p (Issatchenkia orientalis) (UniProt Q09GQ4); test: Inhibition of Candida krusei ABC1 expressed in Saccharomyces cerevisiae isolate ADdelta at 2 nM; conditions: Pichia kudriavzevii
# [3] = molecular target: ATP binding cassette transporter Abc1p (Issatchenkia orientalis) (UniProt Q09GQ4); test: Inhibition of Candida krusei ABC1 expressed in Saccharomyces cerevisiae isolate ADdelta at 0.37 nM; conditions: Pichia kudriavzevii
# Saccharomyces cerevisiae [4] = test: Fold resistant, ratio of MIC for Saccharomyces cerevisiae isolate ADdelta overexpressing Saccharomyces cerevisiae ERG11 to MIC for Saccharomyces cerevisiae isolate ADdelta overexpressing Abc1p; format: functional
# In short: (§1)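 Fold resistance is the ratio of azole MICs between S. cerevisiae overexpressing strains. The MICs were measured by liquid broth microdilution in CSM medium at pH 7.0. The ERG11 or ABC1 constructs are integrated at the PDR5 locus.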
# Pichia kudriavzevii [5] = test: Antimicrobial activity against Candida krusei NZCDC 90.147 after 48 hrs by liquid microdilution assay; format: functional; conditions: NZCDC 90.147, 48 h
# In short: (§2)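 Liquid broth microdilution susceptibility assay in CSM medium at pH 7.0, which was also the medium used for the expression studies. Fungal strains were maintained in YPD. The S. cerevisiae test strains carry C. krusei ABC1 or fungal ERG11 alleles integrated at the chromosomal PDR5 locus.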
# [6] = molecular target: ATP binding cassette transporter Abc1p (Issatchenkia orientalis) (UniProt Q09GQ4); test: Inhibition of Candida krusei ABC1 expressed in Saccharomyces cerevisiae isolate ADdelta at 0.28 nM; conditions: Pichia kudriavzevii
# Pichia kudriavzevii [7] = test: Antimicrobial activity against Candida krusei B2399 after 48 hrs by liquid microdilution assay; format: functional; conditions: B2399, 48 h; in short: as §2
# Saccharomyces cerevisiae [8] = test: Antimicrobial activity against Saccharomyces cerevisiae isolate ADdelta overexpressing Saccharomyces cerevisiae ERG11 after 48 hrs by liquid microdilution assay; format: functional; in short: as §2
# Saccharomyces cerevisiae [9] = test: Antimicrobial activity against Saccharomyces cerevisiae isolate ADdelta overexpressing Candida albicans ERG11A after 48 hrs by liquid microdilution assay; format: functional; in short: as §2
# Pichia kudriavzevii [10] = test: Antimicrobial activity against Candida krusei NZCDC 89.021 after 48 hrs by liquid microdilution assay; format: functional; conditions: NZCDC 89.021, 48 h; in short: as §2
# Pichia kudriavzevii [11] = test: Antimicrobial activity against Candida krusei IFO0011 after 48 hrs by liquid microdilution assay; format: functional; conditions: IFO0011, 48 h; in short: as §2
# Saccharomyces cerevisiae [12] = test: Fold resistant, ratio of MIC for Saccharomyces cerevisiae isolate ADdelta overexpressing Candida albicans ERG11A to MIC for Saccharomyces cerevisiae isolate ADdelta overexpressing Abc1p; format: functional; in short: as §1
# Saccharomyces cerevisiae [13] = test: Antimicrobial activity against Saccharomyces cerevisiae isolate ADdelta overexpressing Abc1p after 48 hrs by liquid microdilution assay; format: functional; in short: as §2
# Pichia kudriavzevii [14] = test: Antimicrobial activity against Candida krusei IFO0011 after 48 hrs by CLSI method; format: functional; conditions: IFO0011, 48 h
# In short: (§3)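 Azole MICs were determined by the CLSI M27-A2 broth microdilution reference method. They were interpreted against the CLSI breakpoints. Strains were maintained in YPD medium (1% yeast extract, 2% peptone, 2% glucose).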
# Saccharomyces cerevisiae [15] = test: Antimicrobial activity against Saccharomyces cerevisiae isolate AD overexpressing Candida krusei ERG11C after 48 hrs by liquid microdilution assay; format: functional; in short: as §2
# Pichia kudriavzevii [16] = test: Antimicrobial activity against Candida krusei NZCDC 90.147 after 48 hrs by CLSI method; format: functional; in short: as §3
# Pichia kudriavzevii [17] = test: Antimicrobial activity against Candida krusei B2399 after 48 hrs by CLSI method; format: functional; conditions: B2399, 48 h; in short: as §3
# Pichia kudriavzevii [18] = test: Antimicrobial activity against Candida krusei NZCDC 89.221 after 48 hrs by liquid microdilution assay; format: functional; conditions: NZCDC 89.221, 48 h; in short: as §2
# Pichia kudriavzevii [19] = test: Antimicrobial activity against Candida krusei NZCDC 89.102 after 48 hrs by CLSI method; format: functional; in short: as §3
# Pichia kudriavzevii [20] = test: Antimicrobial activity against Candida krusei NZCDC 89.021 after 48 hrs by CLSI method; format: functional; conditions: NZCDC 89.021, 48 h; in short: as §3
# Pichia kudriavzevii [21] = test: Antimicrobial activity against Candida krusei NZCDC 89.221 after 48 hrs by CLSI method; format: functional; in short: as §3
# Saccharomyces cerevisiae [22] = test: Fold resistant, ratio of MIC for Saccharomyces cerevisiae isolate ADdelta overexpressing Candida krusei ERG11C to MIC for Saccharomyces cerevisiae isolate ADdelta overexpressing Abc1p; format: functional; in short: as §1
# Saccharomyces cerevisiae [23] = test: Antimicrobial activity against Saccharomyces cerevisiae isolate ADdelta overexpressing Candida krusei ERG11g after 48 hrs by liquid microdilution assay; format: functional; in short: as §2
# Pichia kudriavzevii [24] = test: Antimicrobial activity against Candida krusei NZCDC 89.102 after 48 hrs by liquid microdilution assay; format: functional; conditions: NZCDC 89.102, 48 h; in short: as §2
# Saccharomyces cerevisiae [25] = test: Fold resistant, ratio of MIC for Saccharomyces cerevisiae isolate ADdelta overexpressing Candida krusei ERG11g to MIC for Saccharomyces cerevisiae isolate ADdelta overexpressing Abc1p; format: functional; in short: as §1
# [26] = molecular target: ATP binding cassette transporter Abc1p (Issatchenkia orientalis) (UniProt Q09GQ4); test: Inhibition of Candida krusei Abc1p expressed in Saccharomyces cerevisiae isolate AD assessed as reduction of itraconazole MIC at 1 ug after 48 hrs by agarose diffusion assay; conditions: Pichia kudriavzevii
# [27] = molecular target: ATP binding cassette transporter Abc1p (Issatchenkia orientalis) (UniProt Q09GQ4); test: Inhibition of Candida krusei IF011 Abc1p assessed as reduction of itraconazole MIC at 1 ug after 48 hrs by agarose diffusion assay; conditions: Pichia kudriavzevii
# [28] = molecular target: ATP binding cassette transporter Abc1p (Issatchenkia orientalis) (UniProt Q09GQ4); test: Inhibition of Candida krusei B2399 Abc1p assessed as reduction of itraconazole MIC at 1 ug after 48 hrs by agarose diffusion assay; conditions: Pichia kudriavzevii
# [29] = molecular target: ATP binding cassette transporter Abc1p (Issatchenkia orientalis) (UniProt Q09GQ4); test: Inhibition of Candida krusei ABC1 expressed in Saccharomyces cerevisiae isolate ADdelta at 8 nM; conditions: Pichia kudriavzevii
# [30] = molecular target: ATP binding cassette transporter Abc1p (Issatchenkia orientalis) (UniProt Q09GQ4); test: Inhibition of Candida krusei ABC1 expressed in Saccharomyces cerevisiae isolate ADdelta at 46 nM; conditions: Pichia kudriavzevii
# In short: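 Agarose disk-diffusion test of S. cerevisiae AD overexpressing C. krusei Abc1p, with the parent AD strain as comparison. Cells were pregrown from YPD overnight into CSM to mid-log at 30°C. They were seeded at OD600 0.008 in CSM with 0.6% agarose, overlaid on CSM agar (pH 7.0). Paper disks carrying set nmol amounts of xenobiotic were applied, and plates were incubated at 30°C for 48 h before reading growth inhibition zones.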
# [31] = molecular target: ATP binding cassette transporter Abc1p (Issatchenkia orientalis) (UniProt Q09GQ4); test: Inhibition of Candida krusei B2399 Abc1p assessed as reduction of fluconazole MIC at 2.5 ug/ml after 48 hrs by checkerboard susceptibility assay; conditions: Pichia kudriavzevii
# In short: (§4)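 Checkerboard liquid microdilution in CSM (pH 7.0). FLC or ITC MICs of AD/CkABC1g or C. krusei B2399 were measured across a range of milbemycin concentrations. Interaction was expressed as fractional inhibitory concentration index (FICI).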
# [32] = molecular target: ATP binding cassette transporter Abc1p (Issatchenkia orientalis) (UniProt Q09GQ4); test: Inhibition of Candida krusei B2399 Abc1p assessed as reduction of itraconazole MIC at 2.5 ug/ml after 48 hrs by checkerboard susceptibility assay; conditions: Pichia kudriavzevii; in short: as §4
# [33] = molecular target: ATP binding cassette transporter Abc1p (Issatchenkia orientalis) (UniProt Q09GQ4); test: Inhibition of Candida krusei Abc1g expressed in Saccharomyces cerevisiae isolate ADdelta assessed as reduction of itraconazole MIC at 2.5 ug/ml after 48 hrs by checkerboard susceptibility assay; conditions: Pichia kudriavzevii; in short: as §4
# [34] = molecular target: ATP binding cassette transporter Abc1p (Issatchenkia orientalis) (UniProt Q09GQ4); test: Inhibition of Candida krusei Abc1g expressed in Saccharomyces cerevisiae isolate ADdelta assessed as reduction of fluconazole MIC at 2.5 ug/ml after 48 hrs by checkerboard susceptibility assay; conditions: Pichia kudriavzevii; in short: as §4
molecule,measurement,setting,value
NYSTATIN,Activity,[1],inactive
C/C=C/C/C=C/CCC(=O)[C@H]1O[C@H]1C(N)=O,Activity,[2],Active
C[C@@H]1C[C@@H]([C@H](O)CC2CC(=O)NC(=O)C2)C(=O)[C@@H](C)C1,Activity,[3],Active
CC(=O)N1CCN(c2ccc(OCC3COC(Cn4ccnc4)(c4ccc(Cl)cc4Cl)O3)cc2)CC1 (configuration not stated) [KETOCONAZOLE],ratio,Saccharomyces cerevisiae [4],2
same,MIC,Pichia kudriavzevii [5],4 mg/L
same,Activity,[6],inactive
same,MIC,Pichia kudriavzevii [7],2 mg/L
same,MIC,Saccharomyces cerevisiae [8],0.063 mg/L
same,MIC,Saccharomyces cerevisiae [9],0.125 mg/L
same,MIC,Pichia kudriavzevii [10],4 mg/L
same,MIC,Pichia kudriavzevii [11],2 mg/L
same,ratio,Saccharomyces cerevisiae [12],4
same,MIC,Saccharomyces cerevisiae [13],0.031 mg/L
same,MIC,Pichia kudriavzevii [14],1 mg/L
same,MIC,Saccharomyces cerevisiae [15],0.063 mg/L
same,MIC,Pichia kudriavzevii [16],1 mg/L
same,MIC,Pichia kudriavzevii [17],0.5 mg/L
same,MIC,Pichia kudriavzevii [18],2 mg/L
same,MIC,Pichia kudriavzevii [19],0.5 mg/L
same,MIC,Pichia kudriavzevii [20],0.5 mg/L
same,MIC,Pichia kudriavzevii [21],0.5 mg/L
same,ratio,Saccharomyces cerevisiae [22],2
same,MIC,Saccharomyces cerevisiae [23],2 mg/L
same,MIC,Pichia kudriavzevii [24],4 mg/L
same,ratio,Saccharomyces cerevisiae [25],64
CO[C@@H]1C(CO)=C[C@H]2C(=O)O[C@H]3C[C@@H](C/C=C(\C)C[C@@H](C)/C=C/C=C4\CO[C@H]1[C@@]42O)O[C@@]1(CC[C@H](C)[C@@H](C)O1)C3,Activity,[26],Active
same,Activity,[27],Active
same,Activity,[28],Active
CO[C@@H]1C[C@@H](C[C@H]2CC[C@H](C)[C@H]([C@@H](C)C(=O)O)O2)O[C@]2(O[C@](C)([C@H]3CC[C@@](C)([C@@H]4O[C@@H]([C@H]5O[C@@](O)(CO)[C@H](C)C[C@@H]5C)C[C@@H]4C)O3)C[C@H]2C)[C@@H]1C,Activity,[29],Active
CN(C/C=C/C#CC(C)(C)C)Cc1cccc2ccccc12,Activity,[30],inactive
C/C=C(\C)C(=O)OCC1=C[C@H]2C(=O)O[C@H]3C[C@@H](C/C=C(\C)C[C@@H](C)/C=C/C=C4\CO[C@H]([C@@H]1O)[C@@]42O)O[C@@]1(CC[C@H](C)[C@@H](C)O1)C3,MIC,[31],64 mg/L
same,Activity,[26],Active
same,MIC,[32],0.125 mg/L
same,Activity,[33],Active
same,Activity,[27],Active
same,Activity,[28],Active
same,Activity,[34],Active

# — ChEMBL document CHEMBL1649122, “Abc1p is a multidrug efflux transporter that tips the balance in favor of innate azole resistance in Candida krusei” (2009)
